Assay outcomes (PubChem)
The list is not random: actives were taken first. Their share in the collection is about 3.8%.
ARNT TACC3 PPI – disruptors of ARNT/TACC3 protein interaction, primary screen, biochemical, AlphaScreen, single concentration; Transforming acidic coiled-coil-containing protein 3 (Homo sapiens), Q9Y6A5; AlphaScreen His-ARNT PAS-B/GST-TACC3 binding, luminescence; TACC3 fragment carries E629A point mutation; inhibition, % at 9.99 µM; hit rate 0.66% among 390,000; AID 623870, 2012;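 active = mean inhibition of replicates at least 50% and at least half of replicates each reaching 50%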;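 note: 0% = complete ARNT plus TACC3 wells and 100% = ARNT alone without TACC3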
SIRT5 block – SIRT5 desuccinylase inhibitors, primary screen, biochemical, fluorescence imaging, single point, set 5; inhibition, % at 15 µM; AID 652115, 2013; hit rate 1.1% among 330,000; Purified SirT5, succinyl-peptide AMC, trypsin-coupled fluorescence; NAD-dependent protein deacylase sirtuin-5, mitochondrial (Homo sapiens), Q9NXA8; in the data active = inhibition above about 15%
Target sequence (Q9NXA8 whole entry, looked up): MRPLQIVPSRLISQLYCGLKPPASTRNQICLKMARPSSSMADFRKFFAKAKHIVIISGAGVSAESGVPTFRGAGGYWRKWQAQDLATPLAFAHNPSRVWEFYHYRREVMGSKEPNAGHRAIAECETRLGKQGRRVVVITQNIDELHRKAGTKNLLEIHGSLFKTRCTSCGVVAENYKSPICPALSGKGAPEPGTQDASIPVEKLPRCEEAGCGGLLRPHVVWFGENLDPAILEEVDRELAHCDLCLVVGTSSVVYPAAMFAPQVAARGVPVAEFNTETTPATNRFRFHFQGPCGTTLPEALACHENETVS
FGF22 binding – binders of human FGF22 protein, primary screen, FGF22 synaptogenesis inhibitor project, biophysical, thermal shift, single point; Fibroblast growth factor 22 (Homo sapiens), Q9HCT0; hit rate 1.5% among 340,000; activity (Tm shift, normalised), % at 9.99 µM; AID 651658, 2012; recombinant FGF22 thermal shift, SYPRO orange fluorescence; percent of sucrose octasulfate shift, DMSO zero;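 active = mean Tm shift, scaled 0 neutral to 100 positive control, at about 1.3% or above, every replicate too, limit read from the data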
Target sequence (Q9HCT0 whole entry, looked up): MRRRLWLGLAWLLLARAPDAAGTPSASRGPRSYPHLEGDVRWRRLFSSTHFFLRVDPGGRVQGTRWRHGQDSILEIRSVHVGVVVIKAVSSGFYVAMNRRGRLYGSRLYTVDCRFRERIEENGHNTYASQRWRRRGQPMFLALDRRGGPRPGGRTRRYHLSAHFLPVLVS
FN deposit inh – inhibitors of fibronectin matrix deposition, primary screen, AH1F cells, Alexa488-fibronectin fluorescence, plate reader; AH1F fibroblasts, overnight; inhibition, % at 12.6 µM; hit rate 0.086% among 350,000;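 active = mean inhibition across replicates of 30% or more, regardless of how many single replicates reach that level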;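 note: positive control wells lacked labelled fibronectin entirely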
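material = AH1F fibroblast monolayer depositing Alexa488-labelled fibronectin into matrix | amount = 10000 AH1F cells/well | buffer or medium = DMEM plus 2% serum, read in PBS | incubation = 1 h cell adhesion before compound, then overnight fibronectin incubation | detection = fluorescence at 485 nm excitation, 525 nm emission | evaluation = percent inhibition as loss of matrix-bound fibronectin fluorescence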
DENV2 CPE – inhibitors of DENV2 cytopathic effect, primary screen, cell-based, plate reader, single concentration; CPE inhibition, % at 9.99 µM; hit rate 1.7% among 350,000; DENV2-infected cells, cytopathic effect rescue; in the data active = CPE inhibition above about 20%, passing the limit was not always enough; tested in BHK-21 cells;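 note: 0% = median of neutral control wells and 100% = median of positive control wells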
XiGFP reactiv – activators of inactive X chromosome reactivation, primary screen, imaging, XiGFP fibroblasts, GFP high-content imaging, set 2. XiGFP mouse fibroblasts, % GFP-positive cells imaging, 3 d; cells co-treated with 5-aza-dC sensitizer; scaled so ellipticine positive control = 100%. activation, % at 7.58 µM. hit rate 0.055% among 360,000. AID 743238, 2013;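 active = mean normalized replicate activation at least 10% and every replicate at or above 10%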;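 note: 0% = median of on-plate neutral control wells and 100% = ellipticine 6 µM median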
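Material: XiGFP fibroblasts, SV40-immortalized. Buffer or medium: DMEM plus 5-aza-dC sensitizer. Compound: single concentration per compound, delivered by pin transfer. Times: 3 days compound exposure. Controls: ellipticine 6 µM.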
The depositor's hits bear a star; ? = inconclusive; / = no result shown; ! = a repeat was not active.

SMILES | ARNT TACC3 PPI | SIRT5 block | FGF22 binding | FN deposit inh | DENV2 CPE | XiGFP reactiv
CCOC(=O)N1CCN(C(=O)C2CCN(S(=O)(=O)c3cc(C)ccc3OC)CC2)CC1 | -1 | / | 0 | -31 | 3 | 0
O=C(C[C@H]1C=C[C@H](NC(=O)NC2CCCCC2)[C@H](CO)O1)NCc1ccc(F)cc1 | 3 | 0 | 0 | -10 | 28* | 0
O=C(Cc1cccnc1)N1CC(=O)N2[C@H](C1)[C@H](c1ccc(C#CC3CCCC3)cc1)[C@@H]2CO | / | 3 | / | 4 | ? | 0
Cc1ccsc1/C=N\NC(=O)CC(=O)NCc1ccccc1 | -1 | 1 | 43* | 13 | -2 | 0
CCNC(=O)C[C@H]1CC[C@@H](NS(=O)(=O)c2ccc(F)cc2)[C@H](CO)O1 | -6 | 2 | 0 | -11 | 2 | 0
C[C@@H]1CN([C@@H](C)CO)C(=O)Cc2cc(NS(=O)(=O)c3cccs3)ccc2O[C@H]1CN(C)S(=O)(=O)c1ccccc1 | -3 | 1 | -1 | / | 78* | -1
O=C(NCc1ccccc1)c1ccc2c(c1)C(=O)N(Cc1cccnc1)C2=O | 2 | 2 | 0 | 4 | ? | 0
CCOC(=O)c1ccc(NC(=O)CSc2nc3sc(C(=O)O)c(C)c3c(=O)[nH]2)cc1 | -4 | 5 | 43* | -5 | -5 | 0
Cc1ccc(OCC(=O)Nc2ccc(N3CCN(S(C)(=O)=O)CC3)cc2)cc1 | -5 | 3 | 43* | -3 | 6 | 0
COc1ccccc1NC(=O)N1CC(=O)N2[C@H](CO)[C@@H](c3ccc(-c4ccc(F)cc4)cc3)[C@H]2C1 | / | 2 | / | / | 29* | 0
O=C(c1ccccc1)N1CC2(C1)[C@@H](c1ccccc1)[C@@H](CO)N2Cc1cc(F)ccc1F | / | 6 | -1 | / | -4 | 0
COc1cc([N+](=O)[O-])ccc1NC(=O)CC(C)C | -7 | / | / | 14 | / | 0
CC1(c2ccc3ccccc3c2)CCC(=O)O1 (centres undefined) | -2 | -3 | 0 | / | 22* | 0
O=C(NCCCn1ccnc1)Nc1cccc(Cl)c1 | 61* | / | / | 5 | / | /
O=C(c1ccco1)N1CCN(Cc2nc(Cc3ccccc3)no2)CC1 | -2 | -3 | 0 | -2 | -2 | 0
COc1ccc(NC(=S)Nc2cccc(Cl)c2)cc1OC | -2 | 112* | 0 | / | 0 | 0
O=C(CN1CCOCC1)NCC[C@@H]1CC[C@@H](NC(=O)c2ccccc2F)[C@H](CO)O1 | -16 | -1 | 0 | 4 | 8 | 0
COc1ccc(NC(=S)N/C(=N/S(=O)(=O)c2ccc(C)cc2)c2ccccc2)cc1 | 3 | 1 | 43* | -22 | 2 | 0
C[C@H]1CCCCO[C@H](CN(C)C(=O)CCCN(C)C)[C@@H](C)CN([C@@H](C)CO)C(=O)c2cc(NS(=O)(=O)c3ccc(F)cc3)ccc2O1 | -4 | -2 | 0 | -6 | 56* | 0
COc1cccc(CNS(=O)(=O)c2cc(Br)ccc2Br)c1 | / | -5 | 1 | -1 | 6 | 0
O[C@@H]1CN(CC2CCCCC2)[C@@H](c2ccccc2)C[C@H]1n1cc(C2CC2)nn1 | / | -2 | 0 | 11 | 1 | 0
C[C@@H](NC(=O)C[C@H]1CC[C@H](NC(=O)C2CC2)[C@H](CO)O1)c1ccccc1 | 1 | 2 | 0 | -1 | -6 | -1
Cc1ccc(S(=O)(=O)Nc2cccnc2)c(C)c1C | 3 | 15* | 0 | -12 | 3 | 0
COc1ccc(CCCc2nc3ccccc3[nH]2)cc1 | -6 | 0 | 0 | 3 | 2 | 30*
CN(C)CC(=O)Nc1ccc2c(c1)[C@H]1C[C@H](CC(=O)N3CCN(C)CC3)O[C@H](CO)[C@H]1O2 | -11 | -2 | 0 | 0 | 5 | 0
SMILES | ARNT TACC3 PPI | SIRT5 block | FGF22 binding | FN deposit inh | DENV2 CPE | XiGFP reactiv
Cc1ccc(S(=O)(=O)N[C@@H]2CC[C@@H](CC(=O)N3CCN(c4ccccc4)CC3)O[C@@H]2CO)cc1 | / | 24* | 0 | / | -5 | 0
O=C(c1cccc(F)c1)N1C[C@@H]2[C@H](c3ccccc31)[C@@H](CO)N2C(=O)c1ccccn1 | -8 | 3 | 0 | / | 4 | 0
COCCn1c(=S)[nH]c2sc3c(c2c1=O)CCC(C)C3 (centres undefined) | 18 | -4 | -1 | 4 | 0 | 0
O=C(OCC(=O)N1CCc2ccccc21)c1nc(Cl)ccc1Cl | -3 | -6 | 44* | -3 | 5 | 0
COc1ccc2c3c(n(C)c2c1)[C@@H](CO)N(C(=O)c1ccccc1)CC31CN(Cc2ccccc2OC)C1 | / | / | / | / | / | 0
Cc1ccccc1-c1ccc(C2[C@@H]3CN(C(=O)c4cnccn4)C[C@H]2N3)cc1 (some centres undefined) | / | / | 0 | -3 | 29*! | 0
C[C@@H]1CN([C@@H](C)CO)C(=O)c2cccc(NC(=O)Nc3ccc4c(c3)OCO4)c2O[C@@H]1CN(C)CC1CC1 | / | / | / | / | -4 | 0
CCCCCC(=O)N1C[C@@H](O)[C@H](n2cc(COC(=O)c3ccccc3)nn2)C[C@@H]1c1ccc(C)cc1 | / | -1 | 0 | 4 | 74* | 0
O=C(NCC[C@H]1CC[C@H](NS(=O)(=O)c2ccc(F)cc2)[C@@H](CO)O1)Nc1ccc(Cl)cc1 | -3 | 1 | 0 | 3 | 7 | 0
CC(=O)c1cccc(NC(=O)CSc2n[nH]c(=O)n2C2CC2)c1 | -5 | / | 43* | -4 | 6 | 0
CC(C)(C)CN1C(=O)C(=O)NC[C@@H]1CC1CCCCC1 | / | / | 0 | 3 | -3 | 0
